Laboratory results as given in publication PMC6420060 (ACS applied materials & interfaces, 2018).

Columns and labels:
Assay type in all cases: physicochemical
[1] = Permeation into trapped giant unilamellar vesicles measured by FCS; conditions: 20 nM; for permeation into individual GUVs: 20% POPS
Summary of the method: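 POPC/POPS (4:1) GUVs, sucrose inside and glucose outside, ± 10 μM Ru complex for about 45 min. Held in BSA-coated microfluidic hydrodynamic traps with valves pressurised to 2 bar. 20 nM calcein in hosting buffer flushed in, valves reopened, static or under flow. After 30 min, FCS used a 488 nm laser at 60 μW. Curves fitted with a triplet term and corrected for buffer background. Permeation taken as N inside versus outside per vesicle.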

[2] = GUV size after incorporation of Ru; conditions: all samples pooled
Summary of the method: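 GUVs (POPC:POPS 4:1) made by emulsion transfer: 1 M sucrose/140 mM KCl/10 mM HEPES pH 7.4 inside, 1 M glucose/140 mM NaCl/10 mM HEPES outside. Incubated with 10 μM (final) Ru complex, typically 45 min, ± 200 μM (final) potassium ferricyanide. Imaged under a 60× water-immersion objective. Diameter taken at the z-plane of largest size, averaged over x and y. All vesicles pooled into histograms.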

[3] = ζ-Potential of GUVs after incubation with Ru; conditions: GUVs containing 1 M sucrose measured in 1 M glucose, Zetasizer Nano ZSP

| Compound | permeation into individual GUVs ([1]; with Ru(C17)2^2+, sub-20 μm vesicle diameters) | permeation into individual GUVs under flow ([1]; without Ru(C17)2^2+, nominal flow rates of 2, 5, 8, and 11 μL/min, larger vesicles (above 20 μm)) | permeation into individual GUVs ([1]; without Ru(C17)2^2+, vesicle diameter 20 μm) | permeation into individual GUVs ([1]; without Ru(C17)2^2+, vesicle diameter down to 10 μm) | vesicle diameter with Ru(C17)2^2+ and addition of potassium ferricyanide [2] | vesicle diameter upon incorporation of Ru(C17)2^2+ ([2]; 23.0 ± 6.6 without Ru(C17)2^2+) | ζ-potential of GUVs after incubation with Ru(C17)2^2+ ([3]; start of the period, pure GUVs with 20% POPS −90.8 ± 3.3 mV) | ζ-potential of GUVs after incubation with Ru(C17)2^2+ ([3]; up to 9 h after incubation) |
| --- | --- | --- | --- | --- | --- | --- | --- | --- |
| O=C(O)CN(CC(=O)O)Cc1cc2c(cc1O)Oc1cc(O)c(CN(CC(=O)O)CC(=O)O)cc1C21OC(=O)c2ccccc21 [calcein] | below 30% | below 10% | below 10% | 60% | – | – | – | – |
| dihepta-decylated tris(bipyridine)ruthenium(II) complex [Ru(C17)2^2+] | – | – | – | – | 15.8 ± 3.8 µm | 17.9 ± 4.8 nm | −11.7 ± 4.8 mV | −18.5 ± 2.6 mV |
